DNA FID counter: fluorescent intercalator displacement, NS3 helicase counter-screen; DNA fluorescent intercalator displacement, fluorescence; inhibition, % at 7.9 µM; hit rate 0.17% among 290,000; in the data active = inhibition above about 37%;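 also: 0% = vehicle and 100% = reference compound; higher means more ethidium bromide displaced from hairpin DNA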
ZTA counter: blocks Epstein-Barr virus ZTA, an EBNA-1 counter-screen; ZTA-DNA binding, fluorescence polarization; inhibition, % at 11 µM; hit rate 0.15% among 320,000; in the data active = inhibition above about 33%
HCV NS3 hel inh: HCV NS3 helicase inhibition | AID 1800 | hit rate 0.56% among 290,000 | NS3 helicase DNA unwinding, Cy5 molecular beacon fluorescence | inhibition, % at 10.9 µM;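 active = inhibition above the mean of all tested compounds plus 3 SD, set per campaign, cut at about 35% in these data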;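 also: 0% = DMSO wells and 100% = thioflavine S control wells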
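System: HCV NS3 helicase fragment; control set: DMSO and thioflavine S; technique: Cy5 fluorescence at 0 and 60 min, beacon hairpin quenching; reagent: beacon DNA duplex substrate plus ATP; replicates: singlicate; schedule: 1 h reaction at 25 °C, ATP-initiated; medium: MOPS buffer pH 6.5 with MgCl2, DTT, Tween20, BSA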
GPR7 antag: antagonists of human GPR7 (neuropeptides B/W receptor 1); P48145; GPR7-expressing cells, fluorescence antagonist assay; inhibition, % at 4.4 µM; hit rate 1.1% among 290,000; AID 1861; in the data active = inhibition above about 16%, passing the limit was not always enough;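 also: cells stimulated with the agonist NPW; 0% = agonist with vehicle and 100% = vehicle without agonist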
Target sequence (P48145 whole entry, looked up): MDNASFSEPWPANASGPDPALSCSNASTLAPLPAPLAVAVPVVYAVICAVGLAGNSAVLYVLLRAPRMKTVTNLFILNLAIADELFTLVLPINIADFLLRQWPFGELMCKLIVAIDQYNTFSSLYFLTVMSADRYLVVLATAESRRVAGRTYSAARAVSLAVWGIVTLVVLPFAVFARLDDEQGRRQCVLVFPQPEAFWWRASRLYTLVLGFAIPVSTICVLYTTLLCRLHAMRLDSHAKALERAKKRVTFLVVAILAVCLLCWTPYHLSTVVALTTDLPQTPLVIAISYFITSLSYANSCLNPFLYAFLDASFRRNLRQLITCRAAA
EBNA-1 inhibitor: blocks EBNA-1 binding to DNA; AID 1950; inhibition, % at 14.8 µM; EBNA-1 DNA binding, fluorescence polarization; hit rate 0.34% among 300,000; in the data active = inhibition above about 28%
Zta DNA confirm: EBV ZTA DNA binding inhibition, confirmation | shares compounds with ZTA counter | Zta-ZRE DNA binding, fluorescence polarization | inhibition, % at 11.1 µM | hit rate 30% among 320 | AID 2361;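 active = mean inhibition across triplicate runs above the hit threshold derived for the original primary screen, cut at about 33% in these data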;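 also: 0% = Zta with DMSO and 100% = wells lacking Zta protein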
EBNA-1 counter: counter-screen for ZTA inhibitors: EBNA-1 DNA binding inhibition | inhibition, % at 14.8 µM | 320 tested, under 10 active | fluorescence polarization | shares compounds with ZTA counter; call rule not given here
The depositor's hits bear a star; . = no result given; + = active, no number. Most compounds without a hit are left out; they make up all but 2% or so of the library.

SMILES | DNA FID counter | ZTA counter | HCV NS3 hel inh | GPR7 antag | EBNA-1 inhibitor | Zta DNA confirm | EBNA-1 counter
OCC1CO1 (configuration not stated) | . | -3.8 | . | . | . | . | .
CCCCOP(=O)(OCCCC)/C(C#N)=C(/C)O | 1.0 | + | 0.4 | -13.1 | -5.8 | 0.5 | -7.6
COc1ccccc1N1CCN(CCc2ccccc2)CC1 | 0.1 | -4.5 | -8.7 | -11.0 | 8.8 | . | .
O=c1[nH]c2ccccc2c(=O)n1-c1ccc(Cl)cc1Cl | -3.4 | 34.9* | -1.8 | -6.2 | 2.9 | 6.1 | -2.0
CCN(CC)c1ccc(N=Cc2c(O)n(-c3ccccc3)c(=O)[nH]c2=O)cc1 | -15.9 | 37.9* | 15.6 | -6.6 | 10.4 | 1.2 | -4.2
COc1ccc(C(C)=O)cc1CC(C(=O)c1ccccc1)N(C)C (configuration not stated) | -4.6 | 3.3 | -6.5 | -6.2 | 5.4 | . | .

Screening data deposited in PubChem BioAssay by The Scripps Research Institute Molecular Screening Center.
